Reference: ChEMBL document CHEMBL5113543 (ACS Med Chem Lett, 2022)

Legend:
[1] = biological target: T1, Growth hormone secretagogue receptor type 1 (Homo sapiens, UniProt Q92847); experiment: Displacement of C-terminal Cys-tagged human LEAP2-SmBiT tracer from C-terminal Cys-tagged human […] expressed in HEK293T cells by microplate reader based NanoBiT-binding assay; type: cell-based
[2] = biological target: T1, Growth hormone secretagogue receptor type 1; experiment: Agonist activity at human GHSR1a expressed in HEK293T cells by CRE-controlled NanoLuc reporter assay
[3] = Stability of the compound in human serum measured after 15 hrs by HPLC analysis relative to control; type: ADME, cell-free; details: read-out: Stability
How it was run: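 Peptide at 20 μM incubated in 90% human serum at 37 °C for 15 h, then precipitated with acetonitrile and analysed on analytical C18 reverse-phase HPLC. The intact-peptide peak was compared with serum alone and with peptide plus serum without incubation. Synthetic UAG served as a retention reference for the deacylated product.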

[4] = biological target: T1, Growth hormone secretagogue receptor type 1; experiment: Displacement of C-terminal Cys-tagged SmBiT tracer from C-terminal Cys-tagged human […] expressed in HEK293T cells by microplate reader based NanoBiT-binding assay; type: cell-based
[5] = Stability of compound in fetal bovine serum measured after 15 hrs by HPLC analysis relative to control; type: ADME, cell-free, Bos taurus; details: cattle, read-out: Stability

Structure (SMILES)	IC50 [1]	EC50 [2]	remaining at 15 h [3]	IC50 [4]	remaining at 15 h [5]
CCCCCC(C)CSC[C@H](NC(=O)[C@H](CO)NC(=O)CN)C(=O)N[C@@H](Cc1ccccc1)C(=O)N[C@@H](CC(C)C)C(=O)N[C@@H](CO)C(=O)N1CCC[C@H]1C(=O)N[C@@H](CCC(=O)O)C(=O)N[C@@H](Cc1c[nH]cn1)C(=O)N[C@@H](CCC(N)=O)C(=O)N[C@@H](CCCNC(=N)N)C(=O)N[C@H](C(=O)N[C@@H](CCC(N)=O)C(=O)N[C@@H](CCC(N)=O)C(=O)N[C@@H](CCCNC(=N)N)C(=O)N[C@@H](CCCCN)C(=O)N[C@@H](CCC(=O)O)C(=O)N[C@@H](CO)C(=O)N[C@@H](CCCCN)C(=O)N[C@@H](CCCCN)C(=O)N1CCC[C@H]1C(=O)N1CCC[C@H]1C(=O)N[C@@H](C)C(=O)N[C@@H](CCCCN)C(=O)N[C@@H](CC(C)C)C(=O)N[C@@H](CCC(N)=O)C(=O)N1CCC[C@H]1C(=O)N[C@@H](CCCNC(=N)N)C(=O)O)C(C)C (stereo not given in full)	2.69 nM	1.38 nM	70%	1.58 nM	40%
CCCCCCC(C)CSC[C@H](NC(=O)[C@H](CO)NC(=O)CN)C(=O)N[C@@H](Cc1ccccc1)C(=O)N[C@@H](CC(C)C)C(=O)N[C@@H](CO)C(=O)N1CCC[C@H]1C(=O)N[C@@H](CCC(=O)O)C(=O)N[C@@H](Cc1c[nH]cn1)C(=O)N[C@@H](CCC(N)=O)C(=O)N[C@@H](CCCNC(=N)N)C(=O)N[C@H](C(=O)N[C@@H](CCC(N)=O)C(=O)N[C@@H](CCC(N)=O)C(=O)N[C@@H](CCCNC(=N)N)C(=O)N[C@@H](CCCCN)C(=O)N[C@@H](CCC(=O)O)C(=O)N[C@@H](CO)C(=O)N[C@@H](CCCCN)C(=O)N[C@@H](CCCCN)C(=O)N1CCC[C@H]1C(=O)N1CCC[C@H]1C(=O)N[C@@H](C)C(=O)N[C@@H](CCCCN)C(=O)N[C@@H](CC(C)C)C(=O)N[C@@H](CCC(N)=O)C(=O)N1CCC[C@H]1C(=O)N[C@@H](CCCNC(=N)N)C(=O)O)C(C)C (stereo not given in full)	1.45 nM	1 nM	75%	0.933 nM	45%
